Experimental data: PubChem BioAssay
Unmarked numbers belong to inactive results. Inconclusive results are not listed. Calls of active or inactive are those of the source.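 How the source made its calls, unless noted: active means cell viability at or below a set limit in both duplicate runs, the limit being the all-compound median minus 4 SD (cut at about 23% in these data, passing the limit was not always enough); inconclusive means no clear call, values can overlap the other calls; inactive means the rest.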

How the values were obtained:
[1] = S. cerevisiae growth inhibition in permissive medium (OD615), pilot counter-assay for S. cerevisiae lifespan shortening project, permissive growth control (AID 705;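 active means growth inhibition above 25% in both replicates, a cutoff set 3 SD above the mean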); details: OD615, 24 h, at 10 µM, stronger effect = higher value
Outline: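 assay system = Saccharomyces cerevisiae strain carrying genetically modified DeaD replicative-lifespan system | technique = absorbance (optical density) at 615 nm | buffer or medium = permissive raffinose/galactose medium | timing = cells pre-grown 4 h, then 24 h compound exposure, 30 °C humidified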

[2] = S. cerevisiae growth inhibition in restrictive medium, OD615, pilot screen, restrictive growth control, yeast lifespan reduction project (AID 706;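 active means growth inhibition above a set limit, 3 SD over mean compound inhibition, in both replicates, cut at about 43% in these data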;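 further: modified DeaD lifespan yeast strain shifted to restrictive glucose medium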); details: OD615, 48 h, at 10 µM, stronger effect = higher value
Outline: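 System: modified S. cerevisiae. Buffer or medium: CSMM-D glucose medium. Incubation: 4 h pre-growth plus 48 h compound exposure, 30 °C. Detection: absorbance (optical density) measured at 615 nm.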

[3] = doxorubicin toxicity protection in MRP-1 cells – H69AR cells, CellTiter-Glo, duplicate, MRP-1 activator project, pilot screen (AID 807;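 active means viability increase at or above a cutoff of the median across tested compounds plus 3 SD, cut at about 8.5% in these data, passing the limit was not always enough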;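 further: compound pretreatment 18-22 h then 72 h combined with doxorubicin; 0% = doxorubicin alone and 100% = vehicle without doxorubicin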); details: H69AR viability with doxorubicin, CellTiter-Glo luminescence; at 10 µM; stronger effect = higher value
[4] = viability of HCT116 without oncogenic beta-catenin – human colon tumor cells, pilot screen (AID 823); details: HCT116 beta-catenin knockout viability, CellTiter-Glo, 60 h; at 10 µM; stronger effect = lower value;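 further: 0% = wells killed by 20 µM Hyamine and 100% = untreated DMSO cell wells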
[5] = viability of PTEN-null HCT116 cells – cell-based, HCT116 clonal line, CellTiter-Glo, pilot screen (AID 824;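 active means viability at or below 27.92% in each of two runs, the all-compound median minus 4 SD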;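 further: 0% = 20 µM Hyamine control and 100% = vehicle cell control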); details: HCT116 PTEN-deleted viability, 60 h, at 10 µM, stronger effect = lower value
[6] = RAM pathway blockade in budding yeast – dse1pr::URA3 reporter, 5-FOA selection, pilot screen (AID 869;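 active means inhibition over a set limit, the all-compound mean plus 3 SD, in both replicate runs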;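 further: 0% = DMSO wells with no growth and 100% = 10 µM 1-NA-PP1 with full growth; RAM network block rescues cells from 5-FOA so hits raise OD615 growth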); details: S. cerevisiae dse1pr::URA3 5-FOA growth, OD615, 2 d; at 10 µM; stronger effect = higher value; strain carries analog-sensitive mutant Cbk1 kinase
[7] = RAM signaling pathway blockade in yeast – S. cerevisiae, Pdr1DBD-CYC8 efflux-inhibited sensitized strain, primary screen (AID 1298;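 active means RAM network inhibition above 8.4% in each of two replicates, 3 SD over the compound average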;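 further: 0% = DMSO untreated cells without growth and 100% = 10 µM 1-NA-PP1 full growth; higher means more yeast growth rescued from 5-FOA killing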); details: S. cerevisiae cbk1-as DSE1-URA3 strain, 5-FOA growth OD615, 2 d; at 50 µM; stronger effect = higher value

| SMILES | growth inhibition [1] [%] | growth inhibition [2] [%] | viability increase [3] [%] | viability [4] | viability [5] | inhibition [6] [%] | RAM network inhibition [7] |
| --- | --- | --- | --- | --- | --- | --- | --- |
| Cc1cc(F)ccc1S(=O)(=O)Nc1c(C)n(C)n(-c2ccccc2)c1=O | 1.71 | 0.315 | -1.59 | 114% | 93.7% | 0.205 | 2.26% |
| CCN(CC)S(=O)(=O)c1ccc(C2CNC(=O)C2)cc1 (configuration not stated) | -6.66 | -3.95 | 1.75 | 106% | 102% | 1.48 | -0.31% |
| O=C(OCCN1C(=O)c2ccccc2C1=O)c1cc2ccccc2o1 | -11.6 | -4.04 | 0.07 | 97.3% | 99.1% | 2.92 | 3.68% |
| COCCn1c(CN(C)Cc2ccccc2)nc2c1c(=O)n(C)c(=O)n2C | -5.71 | 8.7 | 0.55 | 87.8% | 91.5% | 3.04 | 1.53% |
| O=C1C2C3C=CC(C3)C2C(=O)N1c1ccccc1 (configuration not stated) | -0.875 | 4.47 | 0.71 | 100% | 98.7% | 1.81 | 1.49% |
| CCc1cc2c(=O)c(-c3nc4ccccc4n3C)c(C(C)C)oc2c(CN2CCN(C)CC2)c1O | -3.21 | 8.45 | -0.59 | 69.4% | 82.8% | 1.74 | 1.64% |
| COc1ccccc1-c1cc(N)n(S(=O)(=O)c2ccc(F)c(C)c2)n1 | -9.16 | -5.82 | -3.08 | 55% | 64% | 4.39 | 3.97% |
| Cc1ccc(CC(CC(=O)O)C(=O)NC2CCCCC2)cc1 (configuration not stated) | -8.33 | -0.295 | -0.76 | 101% | 99.2% | 2.5 | 3.83% |
| CC1=CS/C(=C(/C#N)C(=O)N2CCCCC2)N1c1ccccc1 | -0.66 | -8.34 | -1.48 | 97.3% | 95.8% | 0.425 | 2.37% |
| O=C1c2ccccc2C(Nc2ccc3c(c2)OCO3)N1Cc1ccco1 (configuration not stated) | 5.28 | -10.7 | -4.48 | 78% | 73.3% | 1.98 | 2.26% |
| COc1cccc(NC(=O)CSc2ncnc3c2oc2ccccc23)c1 | -12.8 | 6.07 | -2.19 | 94.2% | 87.3% | 2.46 | 4.42% |
| Cc1cc(C)n2c(SCC#N)nnc2n1 | -13.1 | -13 | 0.04 | 103% | 92.2% | 2.84 | 3.94% |
| CC(C)Sc1nc(-c2cccs2)nc2c1c(=O)n(C)c(=O)n2C | -2.16 | -19 | -6.85 | 77.3% | 69.4% | 1.46 | 7.05% |
| CCc1ccc(C2CC(c3ccccc3)Nc3nc(N)nn32)cc1 (configuration not stated) | -5.9 | -6.06 | 0.7 | 97.3% | 100% | -0.27 | 5.98% |
| CSC1=NCCN1C(=O)C(C)Oc1ccccc1 (configuration not stated) | 1.44 | -0.77 | 1.74 | 101% | 99.2% | 0.34 | 0.46% |
| Cn1c(N)c(C(=O)COC(=O)Cc2ccsc2)c(=O)n(C)c1=O | -10.1 | -0.56 | -0.79 | 93.6% | 97.7% | 0.31 | -0.32% |
| COc1cccc(C2c3c(oc4ccccc4c3=O)C(=O)N2c2ccccn2)c1 (configuration not stated) | -2.5 | -15.9 | 0.48 | 92.4% | 97.2% | 0.28 | 4.39% |
| COc1ccc(-c2csc(N3CCN(C(=O)c4ccco4)CC3)n2)cc1 | -13 | 19 | 2.74 | 98.5% | 85.1% | 0.95 | 2.04% |

| SMILES | growth inhibition [1] [%] | growth inhibition [2] [%] | viability increase [3] [%] | viability [4] | viability [5] | inhibition [6] [%] | RAM network inhibition [7] |
| --- | --- | --- | --- | --- | --- | --- | --- |
| CCCC(=O)NCCCc1nc2ccccc2n1CCC | -2.54 | -20.1 | -1.65 | 102% | 95.1% | 1.56 | 3.21% |
| NC(=O)c1ccsc1NC(=O)c1cccs1 | -5 | -5.65 | -2.23 | 104% | 92.8% | 1.59 | 0.37% |
| O=C(Nc1nccs1)C1CCCN(S(=O)(=O)c2cccc3cccnc23)C1 (configuration not stated) | -3.46 | 11.8 | -1.85 | 71.2% | 68.6% | 1.6 | 4.95% |
| O=C(NCCCN1CCCCC1)C1(S(=O)(=O)c2ccc(Cl)cc2)CC1 | -12.4 | -14 | -1.07 | 103% | 97.2% | 1.6 | 2.82% |
| CC(Cc1ccccc1)N/C=C1/CC(=O)NC1=O (configuration not stated) | -8.61 | 0.51 | -1.53 | 97% | 97% | 1.42 | 2.56% |
| CC1=CS/C(=C(/C#N)C(=O)N2CCOCC2)N1c1ccccc1 | -2.33 | 1.7 | -1.17 | 94.2% | 94.7% | 0.255 | 0.92% |
| CCc1nnc(NC(=O)C2Cc3ccccc3C(=O)O2)s1 (configuration not stated) | -13.9 | -14.9 | 1.66 | 102% | 104% | 1.32 | 5.85% |
| Cn1c(Cn2c(=O)sc3ccccc32)nnc1SCc1ccccc1F | -4.61 | 5.46 | -0.13 | 96.6% | 97.4% | 2.95 | 5.27% |
| O=C(NCCOC(=O)c1ccncc1)c1ccccc1 | -0.685 | -1.32 | -0.4 | 99.2% | 99.7% | 1.27 | 3.05% |
| CCOc1cc(C2NC(=O)NC(O)(C(F)(F)F)C2C(=O)c2ccc(Cl)cc2)ccc1O (configuration not stated) | -3.6 | -4.53 | -1.34 | 86.7% | 94.3% | 1.62 | -0.26% |
| COc1cccc(CNC(=O)CN(c2cc(C)cc(C)c2)S(=O)(=O)c2c(C)noc2C)c1 | -6.25 | -3.9 | -2.41 | 90.3% | 90.4% | 1.34 | 7.12% |
| CN(C)c1oc(-c2ccccc2Cl)nc1S(=O)(=O)c1ccccc1 | -17.1 | 0.09 | -0.11 | 95.5% | 93.2% | 1.2 | 17% (active) |
| O=C(NCc1cccs1)c1cnc2sccn2c1=O | -9.93 | 18 | 0.04 | 99.3% | 89.9% | 1.6 | 0.36% |
| Cc1cc(C)n2nc(S(=O)(=O)NC3CCCCC3)nc2n1 | -7.41 | -7.9 | -0.66 | 103% | 98.5% | 1.06 | -0.89% |
| O=C(NCc1ccccn1)C1CC(=O)N(C2CCCC2)C1 (configuration not stated) | -5.27 | 4.21 | 1.73 | 103% | 96.9% | 1.5 | 2.33% |
| COc1ccc2c(c1)[nH]c1c(N3CCN(Cc4ccc5c(c4)OCO5)CC3)ncnc12 | -15.7 | -18.4 | -5.9 | 11.9% (active) | 23.1% (active) | 2.08 | 5.66% |
| CCCCCn1c(CNC(=O)CC)nc2ccccc21 | -6.04 | -11.1 | 0.02 | 97.5% | 96.5% | 1.53 | 4.9% |
| COc1ccc(S(=O)(=O)n2nc(-c3cc(OC)c(OC)c(OC)c3)cc2N)cc1OC | -12 | 12.7 | -3.64 | 56.3% | 74.8% | 0.16 | 5.52% |
